ChEMBL document CHEMBL1127837, “6,9-Bis[(aminoalkyl)amino]benzo[g]isoquinoline-5,10-diones. A novel class of chromophore-modified antitumor anthracene-9,10-diones: synthesis and antitumor evaluations” (J Med Chem, 1994)
Values after ≈ are worked out from the molar mass of the structure shown.

Tests used:
[1] = species on record: Mus musculus; experiment: The compound was tested for antitumor activity against P388 murine leukemia; assay type: functional
How it was run: (§1)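 P388 cells kept by serial ip passage (10^5 cells) in DBA2 male mice. CD2F1 mice inoculated iv with 10^6 cells on day 0. Drug given iv on days 1, 4 and 7. Daily observation for toxicity and survival over 60 days. Median survival time per group, expressed as %T/C = MST treated/MST control × 100.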

[2] = tested on: LoVo; experiment: Tested in vitro for cytotoxic activity against Human colon Adenocarcinoma sensitive cell line (LoVo); assay type: functional, cell-based
How it was run: (§2)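 LoVo and doxorubicin-resistant LoVo/Dx colon cells grown in Ham's F12 with 10% fetal calf serum, glutamine, vitamins and Hepes at 37 °C. 2.5 × 10^5 cells/mL plated and preincubated 24 h, then exposed to drug for 144 h. MTT read-out at 570 nm. IC50 (µg/mL) derived; resistance index = IC50 resistant / IC50 sensitive line.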

[3] = Resistance index is the ratio of IC50 of resistant cell line/IC50 of sensitive cell line; assay type: functional; how it was run: as §2
[4] = tested on: LoVo/DX (Homo sapiens); experiment: Tested in vitro for cytotoxic activity against Doxorubicin resistant Human colon Adenocarcinoma cell line
[5] = The compound was tested for antitumor activity against P388 murine leukemia by measuring maximum tolerated dose; assay type: ADME, organism-based; conditions: mouse, in vivo; read-out: LD10
How it was run: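 CD2F1 mice were given 10^6 P388 cells iv, followed by iv treatment on days 1, 4 and 7 after transplantation. Mice were observed daily for toxicity and survival for 60 days. The value is the maximum tolerated dose, taken as LD10, or else the maximum dose administered.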

[6] = tested on: L1210; experiment: Tested in vitro for inhibitory activity against L1210 murine leukemia; assay type: functional, cell-based; conditions: Mus musculus
How it was run: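 L1210 suspension cells grown in McCoy's 5A with 10% horse serum, 10% CO2, 37 °C. Drug dissolved in water and added to 10^5 cells/tube at final 0.01, 0.1, 1 and 10 µg/mL.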

[7] = tested on: P388; experiment: Tested for antitumor activity against P388 murine leukemia; assay type: functional, Mus musculus; how it was run: as §1

IC50 [6] [µg/mL]	SMILES	T/C [1] [%]	IC50 [2] [µg/mL]	Ratio [3]	IC50 [4] [µg/mL]	MTD [5] [mg/kg/day]	T/C [7] [%]
	O=C1c2ccncc2C(=O)c2c(NCCOCCO)ccc(NCCOCCO)c21		8.7 (≈ 20.9 µM)	31	267 (≈ 642 µM)		
	CN(C)CCNc1ccc(NCCN(C)C)c2c1C(=O)c1cc[n+]([O-])cc1C2=O		0.44 (≈ 1.11 µM)	6	2.6 (≈ 6.54 µM)	40	122
1.8 (≈ 3.65 µM)	CC(C)N(CCNc1ccc(NCCN(C(C)C)C(C)C)c2c1C(=O)c1ccncc1C2=O)C(C)C		2.5 (≈ 5.06 µM)	1.1	2.8 (≈ 5.67 µM)		
0.03 (≈ 0.0733 µM)	CC(C)NCCNc1ccc(NCCNC(C)C)c2c1C(=O)c1ccncc1C2=O		0.3 (≈ 0.733 µM)	11	3.4 (≈ 8.3 µM)		
0.04 (≈ 0.0977 µM)	CCCNCCNc1ccc(NCCNCCC)c2c1C(=O)c1ccncc1C2=O		0.2 (≈ 0.488 µM)	14	2.8 (≈ 6.84 µM)		
0.3 (≈ 0.733 µM)	CN(C)CCCNc1ccc(NCCCN(C)C)c2c1C(=O)c1ccncc1C2=O		0.15 (≈ 0.366 µM)	2.4	0.36 (≈ 0.879 µM)		
0.44 (≈ 0.997 µM)	COCCNCCNc1ccc(NCCNCCOC)c2c1C(=O)c1ccncc1C2=O						
	NCCNc1ccc(NCCN)c2c1C(=O)c1cc[n+]([O-])cc1C2=O		7.3 (≈ 21.4 µM)	10	62.6 (≈ 183 µM)	60	200

SMILES	IC50 [6] [µg/mL]	T/C [1] [%]	IC50 [2] [µg/mL]	Ratio [3]	IC50 [4] [µg/mL]	MTD [5] [mg/kg/day]	T/C [7] [%]
NCCCCNc1ccc(NCCCCN)c2c1C(=O)c1ccncc1C2=O	1.5 (≈ 3.93 µM)	100	2.27 (≈ 5.95 µM)	0.4	0.83 (≈ 2.18 µM)	35	
O=C1c2ccncc2C(=O)c2c(NCCNCCO)ccc(NCCNCCO)c21	0.06 (≈ 0.145 µM)		1.3 (≈ 3.14 µM)	76	99.5 (≈ 241 µM)	40	118
NCCCNc1ccc(NCCCN)c2c1C(=O)c1ccncc1C2=O	0.1 (≈ 0.283 µM)		2.1 (≈ 5.94 µM)	26	54.5 (≈ 154 µM)	40	155
O=C1c2ccncc2C(=O)c2c(NCCN3CC3)ccc(NCCN3CC3)c21	0.002 (≈ 0.0053 µM)						
